Compounds with a hit are over-represented: about 1.8% of the library has one in this group of screens.
NPY-Y1 antag: blocks the human neuropeptide Y Y1 receptor. P25929. HEK293-CNG Y1 cells, membrane potential fluorescence; NPY at EC95, then isoproterenol. inhibition, % at 3.6 µM. 1% of 200,000 active. AID 1040;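 active means inhibition above the campaign mean inhibition of all tested compounds plus 3 SD, cut at about 20% in these data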;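 further: 0% = DMSO wells given NPY plus isoproterenol and 100% = isoproterenol alone without NPY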
Target sequence (P25929 whole entry, looked up): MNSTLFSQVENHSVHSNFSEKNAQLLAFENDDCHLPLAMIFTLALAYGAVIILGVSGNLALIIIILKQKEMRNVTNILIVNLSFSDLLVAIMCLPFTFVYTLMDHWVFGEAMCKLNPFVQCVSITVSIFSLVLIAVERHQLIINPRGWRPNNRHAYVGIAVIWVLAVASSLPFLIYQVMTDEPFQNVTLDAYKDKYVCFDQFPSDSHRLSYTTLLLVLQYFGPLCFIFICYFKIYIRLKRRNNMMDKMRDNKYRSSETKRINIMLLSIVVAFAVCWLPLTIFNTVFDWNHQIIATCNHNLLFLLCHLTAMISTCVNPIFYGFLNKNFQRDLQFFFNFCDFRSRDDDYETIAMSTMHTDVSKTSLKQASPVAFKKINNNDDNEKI
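Material: HEK293 cells with Y1 receptor plus CNG channel; times: compound incubation 1 h at room temperature, readout 45 min post-stimulation; signal: fluorescence, membrane potential probe; read-out basis: fluorescence ratio normalized to % inhibition between controls; benchmarks: full-block control isoproterenol-only wells, zero-block control NPY plus isoproterenol wells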
NPY-Y2 antag: blocks the human neuropeptide Y Y2 receptor; P49146; NPY-Y2 expressing cells, antagonist mode; inhibition, % at 2.7 µM; 0.99% of 140,000 active; in the data active means inhibition above about 17%;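 further: 0% = vehicle with agonist challenge and 100% = reference antagonist with challenge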
Target sequence (P49146 whole entry, looked up): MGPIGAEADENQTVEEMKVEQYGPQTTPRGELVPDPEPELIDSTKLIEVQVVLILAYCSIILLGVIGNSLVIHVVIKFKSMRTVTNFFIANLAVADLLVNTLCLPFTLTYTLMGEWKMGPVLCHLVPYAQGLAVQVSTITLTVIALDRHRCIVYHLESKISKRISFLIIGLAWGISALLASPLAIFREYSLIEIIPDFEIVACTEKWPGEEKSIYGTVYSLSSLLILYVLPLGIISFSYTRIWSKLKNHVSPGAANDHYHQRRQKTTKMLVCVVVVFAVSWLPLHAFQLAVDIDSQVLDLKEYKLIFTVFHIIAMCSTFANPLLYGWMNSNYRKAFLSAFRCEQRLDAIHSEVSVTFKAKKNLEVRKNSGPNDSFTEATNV
NPY-Y2 PAM-ag: potentiates or activates human NPY-Y2 receptor | activation, % at 3.6 µM | P49146 | 0.45% of 220,000 active | cells expressing NPY-Y2, potentiator/agonist read-out; in the data active means activation above about 27%;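 further: cells stimulated with NPY near EC25 plus isoproterenol at EC100; 0% = vehicle plus submaximal agonist and 100% = vehicle plus saturating agonist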
NPY1 pot ag: potentiators or agonists of human neuropeptide Y receptor Y1; NPY-Y1 expressing cells, potentiator/agonist activation; AID 1304; 0.37% of 220,000 active; P25929; activation, % at 3.6 µM; in the data active means activation above about 33%, passing the limit was not always enough;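 further: cells stimulated with NPY at EC10 then isoproterenol at EC100; 0% = low agonist plus stimulus and 100% = saturating agonist plus stimulus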
NPY-Y2 pot conf: confirmation of human NPY-Y2 receptor potentiators or agonists; shares compounds with NPY-Y2 PAM-ag; cell-based NPY-Y2 potentiator/agonist assay; activation, % at 3.6 µM; 20% of 450 active; in the data active means activation above about 33%
NPY-Y1 potentiator: NPY-Y1 potentiation or agonism as NPY-Y2 counter-screen. AID 1651. activation, % at 3.6 µM. Y1 HEK293-CNG cells, membrane potential fluorescence. shares compounds with NPY-Y2 PAM-ag. 20% of 450 active; in the data active means activation above about 45%;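 further: cells stimulated with submaximal NPY then isoproterenol with phosphodiesterase inhibitor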
NPY-Y1 ag 2: activates human NPY-Y1, counter-screen for NPY-Y2 potentiators; shares compounds with NPY-Y2 PAM-ag; HEK293 Y1-CNGC, membrane potential fluorescence, agonism; activation, % at 3.6 µM; 37% of 450 active; AID 1702;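 active means activation above the mean of DMSO-only control wells plus 3 SD, cut at about 18% in these data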;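 further: cells stimulated with 1 µM isoproterenol plus the PDE inhibitor Ro 20-1724; 0% = isoproterenol with DMSO and no NPY and 100% = 40 nM NPY; Y1 agonists lower the membrane potential dye signal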
CNGC inh: cyclic nucleotide gated channel inhibition as counter-screen; AID 1703; inhibition, % at 3.6 µM; HEK293-CNG parental, isoproterenol cAMP, membrane potential fluorescence; shares compounds with NPY-Y2 PAM-ag; 32% of 450 active;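 active means inhibition above the control-well mean plus 3 SD of those wells, cut at about 22% in these data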;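 further: 0% = DMSO with isoproterenol and 100% = DMSO without isoproterenol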
Y2 agonist ctr: NPY-Y2 agonism, counter-screen for Y2 potentiators. 56% of 450 active. HEK293 Y2/CNGC cells, membrane potential fluorescence, agonist mode. activation, % at 3.6 µM. AID 1710. shares compounds with NPY-Y2 PAM-ag;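 active means activation above the mean of solvent-only control wells plus 3 SD, cut at about 10% in these data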;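 further: cells stimulated by isoproterenol with no NPY added so direct agonism is tested; 0% = DMSO with isoproterenol alone and 100% = NPY at EC100 plus isoproterenol; agonism lowers probe fluorescence through less cAMP and CNG channel opening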
* = called active by the depositor; / = no result shown.

SMILES | NPY-Y1 antag | NPY-Y2 antag | NPY-Y2 PAM-ag | NPY1 pot ag | NPY-Y2 pot conf | NPY-Y1 potentiator | NPY-Y1 ag 2 | CNGC inh | Y2 agonist ctr
CC(=O)N1CC(=O)N=C1SCC(=O)Nc1nc(C)c(-c2ccccc2)s1 | -6 | / | 37* | 36 | 25 | 35 | 41* | 40* | 28*
Cc1nnc(SCc2ccc(F)cc2)n1NC/C=C/c1ccccc1 | -2 | 2 | 13 | -9 | / | / | / | / | /
CCOc1cc(N2CCOCC2)c(OCC)cc1NC(=O)CN1C(=O)NC2(CCc3ccccc32)C1=O (stereo not given) | -1 | 6 | 3 | 5 | / | / | / | / | /
Cc1cc(C(=O)NNC(=O)Nc2ccc(Cl)cc2)no1 | / | / | 97* | -18 | -8 | -5 | -13 | -2 | -5
CN1CCN(S(=O)(=O)c2ccc(Oc3ccc(F)c(Cl)c3)nc2)CC1 | 4 | / | 96* | 26 | -1 | -7 | -1 | -2 | -9
Oc1ccc(C(c2nnnn2CCc2ccccc2)N2CCN(c3nc4ccccc4s3)CC2)cc1 (stereo not given) | / | / | 8 | 29 | / | / | / | / | /
COCCOC(=O)C(CC(=O)O)NCc1ccco1 (stereo not given) | / | / | 48* | 15 | 0 | -3 | 2 | 12 | 15*
Cc1cccc2cc(C#N)c(SCC(=O)Nc3ccccc3N3CCOCC3)nc12 | -1 | 0 | 11 | -9 | / | / | / | / | /
Cc1ccccc1Nc1nc(N)c2ccccc2n1 | 3 | / | 12 | -8 | / | / | / | / | /
COc1ccc2c(c1OC)C(=O)N1N=C(c3ccc(-c4ccccc4)cc3)CC21 (stereo not given) | 3 | / | 3 | 8 | / | / | / | / | /
CC1CCC(C(C)C)C(OC(=O)Cn2c(-c3ccc(Cl)cc3)[n+](C)c3ccccc32)C1 (stereo not given) | / | / | -60 | -61 | / | / | / | / | /
CC(Sc1nc2ccccc2s1)C(=O)c1c(N)n(C)c(=O)n(C)c1=O (stereo not given) | -2 | / | -1 | -6 | / | / | / | / | /
COc1ccc2c(c1)-c1c(ssc1=S)C(C)(C)N2C(=O)CSC1=NCCS1 | -9 | -8 | 43* | 51 | 26 | 28 | 23* | 23* | 20*
Cc1nc2ccccn2c1-c1ccnc(SCc2ccc(Cl)cc2)n1 | / | / | 49* | -52 | -43 | -81 | -54 | -48 | -36
CCC(C)(C)n1nnnc1CN(Cc1ccco1)Cc1cc2cc3c(cc2[nH]c1=O)OCO3 | 4 | 4 | 1 | -27 | / | / | / | / | /
Cc1cc(N/C(=N/S(=O)(=O)c2ccc(F)cc2)c2ccccc2)n(-c2ccccc2)n1 | 0 | / | 28* | -9 | -3 | -17 | -27 | -23 | -15
CCN(CC)C(=O)CSc1nnc2nnc3cc(OC)ccc3n12 | / | / | -3 | 4 | / | / | / | / | /
O=C(C[n+]1ccn(CCCNP2(=O)C=C(c3ccccc3)OC(c3ccccc3)=C2)c1)c1cccs1 | 2 | / | -6 | -5 | / | / | / | / | /
N#CCC(=O)Nc1ccc(C(=O)Nc2cccc(S(N)(=O)=O)c2)cc1 | / | / | -2 | -3 | / | / | / | / | /
CCC(C)c1ccc2oc(-c3ccc(NC(=O)c4ncn[nH]4)cc3)nc2c1 (stereo not given) | -1 | 4 | 35* | -4 | 10 | 25 | 10 | 5 | 8
CC(C)(C)c1ccc(OCCCNCc2ccccc2)cc1 | 7 | 5 | -3 | -12 | / | / | / | / | /
Cc1nc(Nc2ccc(O)cc2)c2c3c(sc2n1)CCCC3 | / | / | 4 | 11 | / | / | / | / | /
C=CCNC(=S)NNC(=O)CC12CC3CC(CC(C3)C1)C2 | / | / | 10 | 20 | / | / | / | / | /
COc1ccc(OC)c(-n2c(-c3cc(-c4ccccc4)n[nH]3)n[nH]c2=S)c1 | 9 | 2 | -10 | -16 | / | / | / | / | /
COc1ccc(CC(=O)N2CCc3cc(OC)c(OC)cc3C2O)cc1OC (stereo not given) | / | / | 2 | 27 | / | / | / | / | /
SMILES | NPY-Y1 antag | NPY-Y2 antag | NPY-Y2 PAM-ag | NPY1 pot ag | NPY-Y2 pot conf | NPY-Y1 potentiator | NPY-Y1 ag 2 | CNGC inh | Y2 agonist ctr
Cc1cccc2sc(N(CCN(C)C)C(=O)/C=C/c3cccs3)nc12 | 10 | 1 | 53* | 12 | 91* | 112* | 97* | 86* | 100*
N#Cc1cnn(-c2ccc(F)cc2)c1N | / | / | 55* | 13 | -7 | -14 | -25 | -7 | -15
[O-]/[N+](=C\c1ccncc1)c1ccc(Br)cc1 | -5 | 2 | 57* | 41 | 13 | 20 | 20* | 1 | 7
CC(=O)c1ccc(NC(=O)COC(=O)c2ccccc2N=Nc2ccc(N(C)C)cc2)cc1 | -3 | -6 | 44* | 33 | 48* | 62* | 50* | 44* | 41*
O=C(NNc1ccc(C(F)(F)F)cc1[N+](=O)[O-])c1ccc(NS(=O)(=O)c2ccc(F)cc2)cc1 | -12 | -6 | 45* | 38 | 58* | 72* | 62* | 62* | 62*
O=C(CN1CCc2ccccc2C1)NCC(=O)Nc1ccc(F)cc1 | 2 | / | 3 | 15 | / | / | / | / | /
CCOC(=O)C(=CNc1cc(C)nn1-c1ccc(C)cc1)C(=O)OCC | 9 | 13 | 36* | 15 | 2 | -7 | -7 | -12 | -2
Cc1ccc(N=C(NO)c2nonc2N)c(C)c1 | 0 | 3 | 4 | -16 | / | / | / | / | /
COC(=O)/C(=C/c1cn(C(C)=O)c2ccccc12)[N+](=O)[O-] | / | / | 61* | 35 | 18 | 32 | 25* | 20 | 18*
COC(=O)c1ccc(NC(=O)CSc2nnc(C(C)NC(=O)c3ccccc3Cl)n2C)cc1 (stereo not given) | -1 | -4 | 37* | 33 | 10 | 16 | 17 | 10 | 28*
COc1ccc(-n2c(SCC(=O)Nc3cccc(S(N)(=O)=O)c3)nc3ccccc3c2=O)cc1OC | / | / | -8 | 18 | / | / | / | / | /
COc1ccc(/C=C/C(=O)c2c(O)ccc3c(C)cc(=O)oc23)cc1 | 1 | 7 | 64* | 33 | -18 | -30 | -32 | -23 | -14
c1coc(Cn2c(-c3ccco3)nc3ccccc32)c1 | -7 | 8 | 5 | -20 | / | / | / | / | /
O=C(NCc1ccco1)NC1CCCCC1 | 6 | 4 | -1 | -6 | / | / | / | / | /
O=C(c1ccc(C(F)(F)F)cc1)C1CCCN(C(=O)CCN2CCCO2)C1 (stereo not given) | 2 | / | -9 | 6 | / | / | / | / | /
CCn1c(/C=C/Nc2ccccc2)[n+](CC)c2ccc(Cl)cc21 | 4 | 12 | 0 | -6 | / | / | / | / | /

Source: PubChem
